A selection: hits, their analogues and other compounds. The true share with any hit is near 2.3%.
ABCG2 inh: inhibitors of human ABCG2 transporter, ABCB1 counter-screen; Q9UNQ0; IgMXP3 cells, JC-1 efflux, flow cytometry; inhibition, % at 6.6 µM; actives 0.1% (n = 190,000); AID 1325;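 active = inhibition above 80%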;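 also: 0% = DMSO and 100% = nicardipine control wells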
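Test system: IgMXP3 (ABCG2) plus far-red-tagged CCRF-Adr (ABCB1) cells. Reagent: JC-1 dye as substrate. Timing: 10 min exposure at 25 °C with rotation, no wash. Measured by: flow cytometric JC-1 green MFI at 530 nm. Read-out: percent efflux inhibition, scaled nicardipine 100% to DMSO 0%. Control set: nicardipine and DMSO wells.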
MEKK2wt PB1 HTS: raises or lowers MEK5 binding to wildtype human MEKK2 PB1 domain; binding response (% of control), % at 10 µM; AID 1531; Q9Y2U5; bead flow cytometry, Alexa488-MEK5 binding to MEKK2 WT; actives lie on both sides; actives 1.1% (n = 290,000); in the data active = binding response below about 67% or above about 130%
MEKK3 PB1 HTS: MEKK3-MEK5 PB1 interaction, increase or decrease. bead-based flow cytometry, Alexa488-MEK5 binding to MEKK3; actives lie on both sides; 0 = blocked by unlabeled MEK5, 100 = vehicle. actives 1.4% (n = 290,000). Q99759. binding response (% of control), % at 10 µM;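 active = binding response more than 3 SD above or below the average of its plate-row segment, actives on both sides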;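 also: Alexa488 bead fluorescence after subtracting the streptavidin-only scavenger bead signal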
Target sequence (Q99759 whole entry, looked up): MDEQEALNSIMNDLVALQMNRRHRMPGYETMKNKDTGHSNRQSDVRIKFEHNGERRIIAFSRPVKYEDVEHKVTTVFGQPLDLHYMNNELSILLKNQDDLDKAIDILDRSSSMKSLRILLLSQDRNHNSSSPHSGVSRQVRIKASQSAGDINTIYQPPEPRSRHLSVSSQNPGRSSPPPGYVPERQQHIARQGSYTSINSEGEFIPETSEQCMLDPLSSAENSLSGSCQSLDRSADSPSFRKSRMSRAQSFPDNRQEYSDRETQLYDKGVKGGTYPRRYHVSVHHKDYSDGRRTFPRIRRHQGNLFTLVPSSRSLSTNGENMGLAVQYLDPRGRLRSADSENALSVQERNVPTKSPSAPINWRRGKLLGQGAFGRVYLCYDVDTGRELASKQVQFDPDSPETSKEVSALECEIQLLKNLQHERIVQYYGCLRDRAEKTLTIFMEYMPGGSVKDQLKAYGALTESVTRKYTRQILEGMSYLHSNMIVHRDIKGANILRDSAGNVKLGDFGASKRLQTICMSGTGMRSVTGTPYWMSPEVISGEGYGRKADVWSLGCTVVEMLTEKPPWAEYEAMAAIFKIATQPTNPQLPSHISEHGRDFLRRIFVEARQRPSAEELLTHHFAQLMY
ABCB1 block: blocks JC-1 efflux by human ABCB1 transporter | AID 1326 | CCRF-Adr cells, flow cytometry | P08183 | inhibition, % at 6.6 µM | actives 0.067% (n = 190,000); in the data active = inhibition above about 40%;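 also: 0% = vehicle and 100% = reference inhibitor; higher value means more JC-1 retained so stronger ABCB1 efflux block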
MEKK2 mut-MEK5: signal of MEK5 binding to mutant human MEKK2 PB1 domain. bead flow cytometry, Alexa488-MEK5 binding to MEKK2 mutant. percent response, % at 10 µM. actives 0.35% (n = 290,000). AID 1530; in the data active = percent response above about 24%, passing the limit was not always enough
MEKK2wt confirm: raises or lowers MEK5 binding to wildtype human MEKK2, retest; actives 2.4% (n = 5,900); bead flow cytometry, Alexa488-MEK5 binding to MEKK2 WT; actives lie on both sides; binding response (% of control), % at 10 µM; shares compounds with MEKK3 PB1 HTS; AID 1892; in the data active = binding response below about 16% or above about 210%; inactive = in between
MEKK2mut confirm: signal of MEK5 binding to mutant human MEKK2, retest. percent response, % at 10 µM. bead flow cytometry, Alexa488-MEK5 binding to MEKK2 mutant. actives 2% (n = 5,900). AID 1893. shares compounds with MEKK3 PB1 HTS; in the data active = percent response mostly above about 71%, no sharp cut-off; inactive = mostly below about 38%;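 also: higher means compound restores mutant binding toward wildtype level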
MEKK3 confirm: MEKK3-MEK5 PB1 inhibition, single concentration confirmation; shares compounds with MEKK3 PB1 HTS; bead flow cytometry, Alexa488-MEK5 binding to MEKK3; stronger effect = lower value; binding response (% of control), % at 10 µM; actives 1.8% (n = 5,900); AID 1894;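 active = binding response below 72% of control, or above a set upper limit, though filed actives all read lower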;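 also: 100% = DMSO only wells and 0% = binding blocked by excess unlabeled MEK5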
* marks the source's active call; other numbers are inactive results; / = not tested or not shown; [ ] = dose if it differs, or a comment.

SMILES	ABCG2 inh	MEKK2wt PB1 HTS	MEKK3 PB1 HTS	ABCB1 block	MEKK2 mut-MEK5	MEKK2wt confirm	MEKK2mut confirm	MEKK3 confirm
Cc1ccc(C(=O)Nc2ccc(C(=O)N3CCCCC3)cc2)o1	/	115.0	108.0	/	9.0	/	/	/
CCN(CC)CCCNC(=O)c1sc2nc(-c3ccc(F)cc3)cn2c1C	4.1	138.0*	120.0	-0.1	26.0	109.0	6.0	103.0
CCCCNS(=O)(=O)c1ccc2nc(SCC(=O)c3ccccc3OC)[nH]c2c1	0.5	66.0	75.0*[inhibitor]	0.1	-39.0	105.0	4.0	109.0
Cc1c(Cl)cccc1NC(=O)CN(C1CCCCC1)S(C)(=O)=O	/	100.0	94.0	/	2.0	/	/	/
COc1ccc(N(CC(=O)Nc2cc(OC)c(OC)cc2C(=O)O)S(=O)(=O)c2c(C)noc2C)cc1	/	100.0	103.0	/	5.0	/	/	/
COCc1cc(C)nc(Sc2nc3c(c(=O)n(C)c(=O)n3C)n2C)c1C#N	/	100.0	98.0	/	-1.0	/	/	/
COc1cccc(N/C(SCc2ccccc2C)=C(/C#N)C(=O)NCc2cccs2)c1	-7.9	97.0	130.0*	-0.9	-1.0	83.0	-21.0	84.0
O=c1cc(O)c2sc3nc(-c4ccccc4)cc(C(F)(F)F)c3c2[nH]1	-0.3	95.0	8.0*[inhibitor]	0.4	0.0	101.0	4.0	104.0
CCOc1ccc(N/C(SCc2cccc([N+](=O)[O-])c2)=C(/C#N)C(N)=O)cc1	9.0	87.0	96.0	1.9	-9.0	/	/	/
CCOc1cc(CNCCCN2CCOCC2)ccc1OCC(=O)Nc1cccc2ccccc12	13.4	141.0*	106.0	0.1	18.0	115.0	-1.0	99.0
CC(C)(C)c1ccc(C(=O)N/N=C2\C3CN4CCN(C3)CC2(c2ccccc2)C4)cc1	7.0	106.0	132.0*	1.0	0.0	100.0	-4.0	101.0
COc1cc(O)c(C(CCN2CCN(c3ccccc3)CC2)c2ccc(N(C)C)cc2)c(OC)c1 (configuration not stated)	/	151.0*	123.0	/	9.0	143.0	19.0	104.0
Cn1c(NC(=O)c2ccc(Cl)cc2)cc(=O)n(C)c1=O	2.5	107.0	136.0*	1.5	0.0	104.0	-5.0	104.0
COc1ccc(N2CCN(C(=O)Cn3cnc4c(cnn4-c4ccc(C)cc4)c3=O)CC2)cc1	2.4	116.0	129.0*	0.9	1.0	105.0	-5.0	100.0
O=C(NC1CCN(Cc2ccccc2)CC1)c1cccc(S(=O)(=O)Nc2cc(C(F)(F)F)ccc2Cl)c1	-0.5	94.0	90.0	-0.2	-4.0	/	/	/
CCn1c(SCC(=O)NC2CCCC2)nnc1-c1ccccn1	/	109.0	103.0	/	6.0	/	/	/
CCOC(=O)c1ccc(NC(=S)NCCCN2CCOCC2)cc1	3.9	101.0	95.0	0.6	-7.0	/	/	/
O=C(Cn1cc(C(F)(F)F)cc(Cl)c1=O)NCCc1ccccc1	20.2	108.0	135.0*	0.5	0.0	103.0	2.0	102.0
CN(C1CCCCC1)S(=O)(=O)c1ccc(S(=O)(=O)N2CCN(C(=O)c3ccccc3F)CC2)cc1	3.3	133.0	144.0*	2.1	9.0	106.0	4.0	106.0
CC(C)(C)C(=O)NC(=S)NCCc1ccccc1	-1.2	1.0*[inhibitor]	1.0*[inhibitor]	-0.2	-39.0	102.0	0.0	105.0
O=C(COc1cccnc1[N+](=O)[O-])NCc1ccc(F)cc1	/	101.0	100.0	/	3.0	/	/	/
Cc1csc(NC(=O)c2ccc(S(=O)(=O)N3CCN(C)CC3)cc2)n1	/	99.0	102.0	/	1.0	/	/	/
COc1ccc(CN2CCC(N(CCc3ccccc3)Cc3ccccc3)CC2)c(OC)c1	0.3	161.0*	90.0	3.4	52.0*	152.0	25.0	110.0
Cc1nc(N2CCN(c3ccccc3O)CC2)c2c(-c3ccccc3)csc2n1	/	100.0	100.0	/	-1.0	/	/	/
Cn1c(=O)oc2cc(S(=O)(=O)N3CCN(c4ccccn4)CC3)ccc21	-1.4	64.0	50.0*[inhibitor]	-0.2	-9.0	108.0	13.0	111.0
SMILES	ABCG2 inh	MEKK2wt PB1 HTS	MEKK3 PB1 HTS	ABCB1 block	MEKK2 mut-MEK5	MEKK2wt confirm	MEKK2mut confirm	MEKK3 confirm
C#CCOCCOCCOCCNc1nc(N2CCOCC2)nc(N2CCN(C(=O)[C@H](Cc3ccc(O)cc3)n3cc([C@@H](N)C(C)CC)nn3)CC2)n1 (some centres not stated)	-0.9	114.0	98.0	-0.1	6.0	/	/	/
Cc1ccc(OCCn2ccnc2)c([N+](=O)[O-])c1	/	136.0*	108.0	/	21.0	101.0	5.0	102.0
CCOC(=O)c1c(NC(=O)Cc2ccccc2)sc2c1CC(C)(C)NC2(C)C	/	120.0	104.0	/	6.0	/	/	/
COc1cc(C(=O)OCC(=O)NC(N)=O)cc(CN2C(=O)c3ccccc3C2=O)c1OC	/	102.0	101.0	/	1.0	/	/	/
CCCOc1ccc(C2C(C(=O)c3ccc(C)o3)=C(O)C(=O)N2CCN2CCOCC2)cc1OC (configuration not stated)	1.9	0.0*[inhibitor]	0.0*[inhibitor]	0.1	-16.0	100.0	-3.0	103.0
COc1ccc(OCC(=O)Nc2ccc3c(c2)nc(CCn2ccccc2=O)n3C)cc1	/	101.0	101.0	/	7.0	/	/	/
O=C(CNC(=S)NC(=O)c1ccccc1Br)c1ccccc1	0.0	103.0	104.0	0.0	6.0	/	/	/
NC(=O)C1CCN(c2oc(/C=C/c3ccc(F)cc3)nc2S(=O)(=O)c2ccccc2)CC1	/	100.0	101.0	/	0.0	/	/	/
CCOC(=O)Cc1nc(-c2ccccc2)n[nH]1	2.3	1.0*[inhibitor]	91.0	1.2	-3.0	95.0	-6.0	93.0
O=C(CSc1ccc(Cl)cc1)Nc1ccc(C2SCCS2)cc1	/	104.0	103.0	/	1.0	/	/	/
O=S(=O)(c1ccc(F)cc1)n1ccc(-c2cccc(OCc3c(F)cccc3Cl)c2)n1	-0.5	2.0*[inhibitor]	2.0*[inhibitor]	0.0	-17.0	95.0	-8.0	97.0
CCCCCCn1ccc(=N)cc1	0.0	95.0	81.0	0.1	-10.0	/	/	/
CC(=O)NCCC1CCN(C(=O)C2CCC(=O)N(C3CCCC3)C2)CC1 (configuration not stated)	/	103.0	100.0	/	1.0	/	/	/
O=C(Nc1ccc(C2=NCCN2)cc1)c1ccc(C(=O)Nc2ccc(C3=NCCN3)cc2)c([N+](=O)[O-])c1	/	151.0*	63.0*[inhibitor]	/	32.0	104.0	6.0	46.0*
O=C(c1ccccc1F)N1CCN(S(=O)(=O)c2ccc3c(c2)OCCO3)CC1	3.6	103.0	103.0	0.3	2.0	/	/	/
CCN1C(=O)c2cccc3c(S(=O)(=O)Nc4ncccc4C)ccc1c23	9.0	85.0	82.0*[inhibitor]	1.5	-10.0	105.0	3.0	105.0
O=C(CN1CCCC1)NCC12CC3CC(CC(C3)C1)C2	0.6	91.0	82.0*[inhibitor]	0.1	-5.0	101.0	3.0	103.0
COc1ccc(S(=O)(=O)N2CCOCC2)cc1C(=O)N1CCCCC1	/	108.0	100.0	/	5.0	/	/	/
Cc1nc(NC(=O)CSc2nnc(-c3ccncc3)n2C)sc1C	/	97.0	101.0	/	0.0	/	/	/
Cc1onc(-c2c(F)cccc2Cl)c1C(=O)N1CCCCC1	/	105.0	101.0	/	2.0	/	/	/

Compound activity: PubChem, NMMLSC
